Source: ChEMBL document CHEMBL4411297, “Discovery, synthesis and anti-atherosclerotic activities of a novel selective sphingomyelin synthase 2 inhibitor” (Eur J Med Chem, 2019)

Key:
[1] = molecular target: T1, Phosphatidylcholine:ceramide cholinephosphotransferase 2 (Homo sapiens, UniProt Q8NHU3); test: Inhibition of SMS2 (unknown origin) over-expressed in H5 insect cell lysate using C6-NBD-Ceramide and DMPC as substrates preincubated for 30 mins followed by substrate addition and measured after 2 hrs by TLC or HPLC method; assay type: subcellular
T1 sequence (Q8NHU3 whole entry): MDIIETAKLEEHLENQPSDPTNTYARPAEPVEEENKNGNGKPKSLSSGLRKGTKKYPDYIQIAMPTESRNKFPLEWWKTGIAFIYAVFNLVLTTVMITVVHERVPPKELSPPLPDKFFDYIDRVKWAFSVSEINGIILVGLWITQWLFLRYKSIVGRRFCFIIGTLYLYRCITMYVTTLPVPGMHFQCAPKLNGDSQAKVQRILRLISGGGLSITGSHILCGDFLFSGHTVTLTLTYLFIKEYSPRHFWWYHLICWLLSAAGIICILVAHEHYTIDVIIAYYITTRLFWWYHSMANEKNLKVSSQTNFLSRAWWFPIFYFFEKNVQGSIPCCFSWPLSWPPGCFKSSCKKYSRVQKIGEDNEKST

[2] = molecular target: T2, Phosphatidylcholine:ceramide cholinephosphotransferase 1 (Homo sapiens) (UniProt Q86VZ5); test: (§1) Inhibition of purified SMS1 (unknown origin) using C6-NBD-Ceramide and DMPC as substrates preincubated for 5 mins followed by substrate addition and measured after 30 mins by TLC or HPLC method
T2 sequence (whole entry): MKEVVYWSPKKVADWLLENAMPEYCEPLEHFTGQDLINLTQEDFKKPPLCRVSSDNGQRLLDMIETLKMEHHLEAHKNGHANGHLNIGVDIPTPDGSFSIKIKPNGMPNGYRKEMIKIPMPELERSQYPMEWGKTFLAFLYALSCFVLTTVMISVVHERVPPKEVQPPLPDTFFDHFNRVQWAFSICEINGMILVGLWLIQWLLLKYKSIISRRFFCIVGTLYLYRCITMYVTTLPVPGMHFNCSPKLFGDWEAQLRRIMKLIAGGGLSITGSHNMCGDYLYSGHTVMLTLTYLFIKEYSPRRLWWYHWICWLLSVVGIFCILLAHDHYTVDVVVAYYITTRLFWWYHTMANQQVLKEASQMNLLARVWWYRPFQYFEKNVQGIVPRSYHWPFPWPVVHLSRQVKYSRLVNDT
Summary of the method: (§2)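 Purified SMS1 or SMS2 in DDM detergent buffer; inhibitor in DMSO pre-incubated 5 min at room temperature, then C6-NBD-ceramide and DMPC added, 30 min at 37 °C; ethanol quench, TLC or HPLC read-out. Activity expressed as percent of no-inhibitor vehicle; IC50 from ten (SMS1) or eight (SMS2) concentrations, mean ± SD, n = 3.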

[3] = molecular target: T3, Phosphatidylcholine:ceramide cholinephosphotransferase 1 (Homo sapiens, UniProt Q86VZ5); test: as §1; summary of the method: as §2
T3 sequence (Q86VZ5 whole entry): T2 sequence (whole entry)

[4] = molecular target: T4, Phosphatidylcholine:ceramide cholinephosphotransferase 2 (Mus musculus) (UniProt Q9D4B1); test: Inhibition of SMS2 in C57BL/6J mouse bone marrow derived macrophages assessed as increase in [3H]-cholesterol efflux after 17 hrs by liquid scintillation analysis
T4 sequence (whole entry): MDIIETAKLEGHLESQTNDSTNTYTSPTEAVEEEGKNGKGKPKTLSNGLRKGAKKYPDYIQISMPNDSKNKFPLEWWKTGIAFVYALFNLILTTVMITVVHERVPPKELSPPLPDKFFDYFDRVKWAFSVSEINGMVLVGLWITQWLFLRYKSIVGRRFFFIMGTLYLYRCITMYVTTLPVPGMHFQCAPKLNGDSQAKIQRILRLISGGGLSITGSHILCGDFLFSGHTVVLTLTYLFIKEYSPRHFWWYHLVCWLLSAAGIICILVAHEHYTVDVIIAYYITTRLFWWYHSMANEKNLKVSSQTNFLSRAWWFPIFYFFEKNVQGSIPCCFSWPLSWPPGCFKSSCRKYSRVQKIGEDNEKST
Summary of the method: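 Bone marrow macrophages treated with inhibitor at various concentrations for 17 h, labeled with [³H]-cholesterol on acetylated LDL, equilibrated 1 h in DMEM/0.2% BSA, then given 50 µg/ml HDL; medium taken at 8 h. Efflux = medium radioactivity as percent of medium plus cell-lysate total, by scintillation counting.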

[5] = Tmax in C57BL/6J mouse at 100 mg/kg/day, ig by HPLC-MS/MS analysis; assay type: ADME, organism-based; conditions: in vivo, po
Summary of the method: (§3)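 Male C57BL/6J mice (6–8 weeks, ~20 g), fasted 12 h, given a single intragastric dose of 25, 50 or 100 mg/kg in 10% DMSO/30% PEG/0.9% NaCl. Retro-orbital blood at 5 min to 8 h; plasma protein-precipitated with methanol plus internal standard, assayed by LC-MS/MS; noncompartmental analysis. Mean ± SD, n = 6.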

[6] = Half life in C57BL/6J mouse at 100 mg/kg/day, ig by HPLC-MS/MS analysis; assay type: ADME, organism-based; conditions: in vivo, po
Summary of the method: (§4)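 Male C57BL/6J mice, six to eight weeks old, about 20 g, fasted 12 h with free water. Given a single intragastric dose of 25, 50 or 100 mg/kg in 10% DMSO/30% PEG-100/0.9% NaCl. Blood taken retro-orbitally at 5 min to 8 h. Plasma protein-precipitated with methanol plus internal standard, then HPLC-MS/MS on a C18 column. Noncompartmental analysis, n = 6.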

[7] = Tmax in C57BL/6J mouse at 50 mg/kg/day, ig by HPLC-MS/MS analysis; assay type: ADME, organism-based; conditions: in vivo, po; summary of the method: as §3
[8] = Apparent volume of distribution during terminal phase in C57BL/6J mouse at 50 mg/kg/day, ig by HPLC-MS/MS analysis; assay type: ADME, organism-based; conditions: in vivo, po, read-out: Vz/F; summary of the method: as §4
[9] = Apparent oral clearance in C57BL/6J mouse at 50 mg/kg/day, ig by HPLC-MS/MS analysis; assay type: ADME, organism-based; conditions: in vivo; summary of the method: as §4
[10] = MRT (0 to 8 hrs) in C57BL/6J mouse at 25 mg/kg/day, ig by HPLC-MS/MS analysis; assay type: ADME, organism-based; conditions: in vivo, po; summary of the method: as §3
[11] = Ratio of drug level in liver to plasma in C57BL/6J mouse at 100 mg/kg/day, ig qd for 7 days measured on day 7; assay type: ADME, organism-based; conditions: po
Summary of the method: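 C57BL/6J mice dosed intragastrically at 100 mg/kg once daily for 7 days; compound levels in liver and blood measured on day 7, n = 5.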

[12] = test system: Mus musculus; test: Effect on plasma ALT levels in C57BL/6J mouse at 100 mg/kg/day, ig qd for 7 days measured on day 7; assay type: ADME, organism-based; conditions: in vivo, po, 168 h
Summary of the method: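 C57BL/6J mice dosed by gavage at 100 mg/kg once daily for 7 days. Plasma SM sampled on days 0, 3 and 7. Plasma ALT and AST measured on day 7 by automated analyzer. Compared with vehicle, n = 10.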

[13] = test system: Mus musculus; test: Anti-atherosclerotic activity in apoE knockout mouse fed with western-type diet assessed as reduction in monocyte count at 12.5 mg/kg/day, ig for 7 weeks by flow cytometric analysis relative to control; assay type: functional; design: scale not given: the % may be the effect or the level left
Summary of the method: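 ApoE KO mice started at 8 weeks old on Western-type diet for 6 weeks. Then dosed by gavage daily with vehicle, 12.5 or 40 mg/kg for 7 weeks with the diet continued, 10 mice per group. Blood single-cell suspensions stained with antibodies in PBS and analysed by flow cytometry. Mean ± SD, n = 5.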

IC50 [1]: 880 nM | inhibition [2]: Dose-dependent effect | IC50 [3]: 134 µM | inhibition [4]: Dose-dependent effect | Tmax [5]: 6 min | half-life [6]: 151 min | Tmax [7]: 4.8 min | Vd/F [8]: 26.5 L | CL/F [9]: 180 mL/min | MRT [10]: 1.9 h | Kp at 168 h [11]: 5
Compound: CCc1ccccc1COc1ccccc1C(=O)Nc1cccnc1
Activity [12]: Non-Toxic | Activity [13]: 51%
